Assay [1] deals with Human immunodeficiency virus type 1 integrase (Human immunodeficiency virus 1) (UniProt Q7ZJM1). Kind of assay: Inhibition of GST-tagged HIV1 integrase and C-terminal His6-tagged HIV1 integrase dimerization at 100 uM after 3 hrs by AlphaScreen-based dimerization assay. The essentials:
(§1)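 AlphaScreen proximity assay. GST-tagged HIV-1 IN is mixed with His6-tagged IN and incubated so monomers exchange between pre-existing dimers, giving a steady-state mix of homo- and GST/His6 heterodimers. Photon counts are normalized to DMSO and blank controls and expressed as normalized signal (%). Dose–response curves give the IC50, and single-concentration tests give percent inhibition.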
On the technique in general: In Alpha technology, singlet oxygen from a donor bead excites a nearby acceptor bead.

Assay [2] addresses T1, Human immunodeficiency virus type 1 integrase (Human immunodeficiency virus 1, UniProt Q7ZJM1). The assay can be described thus: Inhibition of GST-tagged HIV1 integrase and C-terminal His6-tagged HIV1 integrase dimerization after 3 hrs by AlphaScreen-based dimerization assay. The essentials: as §1
For assay [3], the target named is T1, Human immunodeficiency virus type 1 integrase. The assay can be described thus: Inhibition of HIV1 integrase using oligodeoxynucleotide as substrate after 1 hr by ELISA. On the technique in general: In an ELISA, binding on a coated surface is turned into a signal by an enzyme label.

Structures are written as SMILES. Calls of active or inactive are those of the source. The rule behind the calls is not given here.

T1 sequence (Q7ZJM1 whole entry): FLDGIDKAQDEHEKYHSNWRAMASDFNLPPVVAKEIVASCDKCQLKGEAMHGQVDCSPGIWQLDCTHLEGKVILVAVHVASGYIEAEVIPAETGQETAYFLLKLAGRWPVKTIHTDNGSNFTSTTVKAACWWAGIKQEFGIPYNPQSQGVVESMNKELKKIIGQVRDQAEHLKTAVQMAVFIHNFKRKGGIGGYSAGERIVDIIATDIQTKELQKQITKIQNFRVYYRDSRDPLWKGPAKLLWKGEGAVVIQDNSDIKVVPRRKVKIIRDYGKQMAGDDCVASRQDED
Human immunodeficiency virus type 1 integrase (Human immunodeficiency virus 1), sequence (Q7ZJM1 as listed by the source): as the sequence (Q7ZJM1 whole entry) above

Usually inhibition stands for the percentage by which the read-out fell short of the control. `O=C(NCCNC(=O)c1nc2ccccc2c(=O)[nH]1)c1ccc2ccccc2n1`: in assay [1], the inhibition result was “inactive”.

In assay [1], `CCc1ccc(O)c(NC(=S)NC(=O)COc2cc(C)c(Cl)c(C)c2)c1` had an inhibition of 23%.

As to `O=C(NCCNC(=O)c1cc2ccccc2cc1O)c1cc2ccccc2cc1O`, in assay [1], the inhibition result was “inactive”.

In assay [1], `C/C(CC(=O)Nc1ccc(OCc2ccccc2)cc1)=N\NC(=O)c1cc2ccccc2cc1O` came in with an inhibition of 54%.

`C[C@H](Oc1ccc2c(c1)CCC2)C(=O)NNC(=O)Nc1cccc([N+](=O)[O-])c1`: the inhibition entry in assay [1] was “inactive”.

In the case of `COc1ccc(OC)c2[nH]c(C(=O)NCCC(=O)NCCc3c[nH]c4ccccc34)cc12`, the inhibition in assay [1] amounted to 73%.

On to `Cc1ccc(C(=O)CCC(=O)Nc2nc3c(s2)CCc2c-3cnn2C)cc1C`, for which, in assay [1], the inhibition was found to be 13%.

Turning to `C/C(CC(=O)Nc1ccc(Cl)c(Cl)c1)=N\NC(=O)c1cc2ccccc2cc1O`, the inhibition entry in assay [1] is “inactive”.

Take `CC(CCc1ccccc1)NC(=O)c1ccc(NC(=O)C2COc3ccccc3O2)cc1` (stereo not drawn): in assay [1], the inhibition was 14%.

`COc1ccc(C(=O)N/N=C(\C)CC(=O)NCc2ccccc2)cc1OC`: the inhibition entry in assay [1] is “inactive”.

Take `COc1ccc(/C=C/C(=O)Nc2ncc(Cc3cccc(C)c3)s2)cc1`: the inhibition result in assay [1] is “inactive”.

Consider `Cc1cc(C)cc(OCC(=O)NNC(=O)c2ccc3ccccc3c2O)c1`, for which the inhibition entry in assay [1] was “inactive”.

The compound `COc1ccc(OC)c2[nH]c(C(=O)NCCCC(=O)Nc3ccc4c(c3)OCCO4)cc12` yielded an inhibition in assay [1] of 58%.

Compound `O=C(N/N=C/c1ccc(Sc2ccccn2)o1)c1cc2ccccc2cc1O` returned an inhibition in assay [1] of 30%.

Turning to `Cc1ccc(C2(O)CCN(CCNC(=O)Cc3cccc(C)c3)CC2)cc1`, the inhibition result in assay [1] is “inactive”.

In assay [1], `O=C(N/N=C/c1ccc(-c2ccc(Cl)cc2Cl)o1)c1cc2ccccc2cc1O` had an inhibition of 49%.

For the compound `COc1cccc2[nH]c(C(=O)NCCC(=O)Nc3nc4ccccc4s3)cc12`, the inhibition result in assay [1] was “inactive”.

As a reminder, the IC50 is the midpoint of a concentration-inhibition curve. Take `COc1ccc(CNC(=O)C/C(C)=N/NC(=O)c2cc3ccccc3cc2O)cc1`: the inhibition in assay [1] was determined as 50%. Besides, in assay [2], inhibition was half-maximal at 128 µM (IC50).

Turning to `O=C(NCCNC(=O)c1cc2ccccc2o1)c1nc2ccccc2c(=O)[nH]1`, the inhibition entry in assay [1] is “inactive”.

For the compound `O=C(CNc1ccc2ccccc2c1)N/N=C/c1ccc(-c2ccc(Cl)cc2)o1`, in assay [1], the inhibition worked out at 49%.

With `CCn1c2ccccc2c2cc(NC(=O)/C=C(\C)NNC(=O)Cc3cccc4ccccc34)ccc21`, the inhibition entry in assay [1] is “inactive”.

`COc1cccc(-c2nc(C)c(C(=O)Nc3cc(C)ccc3O)s2)c1` returned an inhibition in assay [1] of 32%.

`COc1cccc2[nH]c(C(=O)NCCCC(=O)Nc3ccc4c(c3)OCCO4)cc12` yielded an inhibition in assay [1] of 50%.

Turning to `O=C(Nc1cccc(-c2cnc3ccccc3n2)c1)c1cc2ccccc2cc1O`, in assay [1], the inhibition result was “inactive”.

`COc1ccc(CCNC(=O)C/C(C)=N/NC(=O)c2cc3ccccc3cc2O)cc1OC` gave an inhibition in assay [1] of 83%. Besides, the figures for the concentration for half-maximal inhibition (IC50) in assay [3] and in assay [2] were 79 µM and 38.4 µM, respectively.

Values taken from ChEMBL document CHEMBL2016475, “Discovery of small molecule HIV-1 integrase dimerization inhibitors” (Bioorg Med Chem Lett, 2012).
